Data reported in publication PMC4091967 (International Journal of Oncology, 2014).
Like-named read-outs stand apart in the source and are kept apart here.

Tests used:
[1] = system: DU-145 prostate cancer cells; assay: Trypan blue exclusion cell viability assay; format: cell-based, human; details: for EC100: read-out: EC100 values in DU-145 cells, trypan blue exclusion, 72 h, mean ± SEM
How it was run: (§1)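 Seeding 24 h ahead was DU-145 at 6,000 cells/well in DMEM and PC-3 at 6,500 cells/well in RPMI-1640, both with 10% FBS and 1% penicillin/streptomycin. Compounds were added from DMSO stocks (0.2% final DMSO) for 72 h, in quadruplicate. Cells were trypsinized, washed in calcium-free PBS, resuspended in PBS and counted by automated trypan blue exclusion. EC50 came from ≥6 concentrations bracketing a preliminary estimate; 3 independent experiments.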

[2] = system: PC-3 prostate cancer cells; assay: Trypan blue exclusion cell viability assay; format: cell-based, human; details: for EC100: read-out: EC100 values in PC-3 cells, trypan blue exclusion, 72 h, mean ± SEM
How it was run: as §1

[3] = Trypan blue exclusion cell viability assay on normal cells, 72 h; format: cell-based, human; details: human, HIFF (human infant foreskin fibroblasts)
How it was run: (§2)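 HIFF fibroblasts (infant foreskin, donor-consented) were kept in DMEM with 10% FBS and 1% penicillin/streptomycin at 37°C and 5% CO2, seeded at 6,000 cells/well 24 h ahead. Cells were treated for 72 h at 50 μM or at single lower concentrations (0.2% final DMSO), in quadruplicate. Cells were trypsinized, washed in calcium-free PBS, resuspended in PBS, and viability was scored by automated trypan blue exclusion.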

[4] = system: DU-145 prostate cancer cells; assay: Alamar Blue cell viability assay; format: cell-based; details: Homo sapiens, DU-145, read-out: EC50 value in Alamar Blue
How it was run: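 DU-145 cells were grown in DMEM with 10% FBS and 1% penicillin/streptomycin at 37°C and 5% CO2, then seeded at 6,000 cells/well 24 h before treatment. Compounds were added from DMSO stocks to 0.2% final DMSO for 72 h, in quadruplicate. After PBS wash, wells got Alamar Blue for 6 h; fluorescence ex 530/em 590 nm. EC50 fitted from ≥6 concentrations.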

[5] = system: DU-145 prostate cancer cells; assay: Crystal violet cell viability assay; format: cell-based, human; details: crystal violet staining, even at non-cytotoxic concentrations
How it was run: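 DU-145 cells were seeded at 6,000 cells/well in DMEM/10% FBS 24 h ahead and exposed to compound for 72 h (0.2% final DMSO), in quadruplicate. Cells were fixed in 4% formaldehyde at 4°C for 30 min, washed with MeOH:AcOH 3:1, then 80% MeOH, and stained with 0.1% crystal violet for 1 h at room temperature. Stain was dissolved in 10% AcOH; A570 read against untreated control.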

[6] = system: HIFF (human infant foreskin fibroblasts) normal cells; assay: Trypan blue exclusion cell viability assay on normal cells, 72 h; format: cell-based; details: 50 μM flavonol, mean ± SEM
How it was run: as §2

[7] = system: B12 cells; details: 3 h incubation, ref 70 (Liu et al); cited from earlier work
[8] = Homo sapiens, DU-145, 72 h, read-out: EC50 values in DU-145 cells, trypan blue exclusion, 72 h, mean ± SEM
[9] = Homo sapiens, DU-145, read-out: EC100 - EC50 values in DU-145 cells, difference between EC100 and EC50, mean ± SEM
[10] = Homo sapiens, PC-3, 72 h, read-out: EC50 values in PC-3 cells, trypan blue exclusion, 72 h, mean ± SEM
[11] = read-out: EC100 - EC50 values in PC-3 cells, difference between EC100 and EC50, mean ± SEM
[12] = Homo sapiens, PC-3, read-out: EC100 - EC50 values in PC-3 cells, difference between EC100 and EC50, mean ± SEM
[13] = read-out: EC100 - EC50 values in DU-145 cells, difference between EC100 and EC50, mean ± SEM
[14] = read-out: EC50 values in DU-145 cells, trypan blue exclusion, 72 h, mean ± SEM

O=C(c1ccccc1)c1cccc(-c2oc3cc(O)cc(O)c3c(=O)c2O)c1 [5a, 2-(3-Benzoylphenyl)-3,5,7-trihydroxy-4H-chromen-4-one]
EC50 [1, 8]: 14.8 ± 0.71 µM | EC50 [1, 9]: 5.62 ± 5.5 µM | EC50 [2, 10]: 9.31 ± 0.58 µM | EC50 [2, 11]: 8.55 ± 2.06 µM | viability at 72 h, 50 μM [3]: 34.8 ± 0.2%

O=C(c1ccccc1)c1ccc(-c2oc3cc(O)cc(O)c3c(=O)c2O)cc1 [5b, 2-(4-Benzoylphenyl)-3,5,7-trihydroxy-4H-chromen-4-one]
EC50 [1, 8]: 16.6 ± 0.7 µM | EC100 ([1]; Homo sapiens, DU-145, 72 h): 41 ± 2.18 µM | EC50 [1, 9]: 24.4 ± 1.1 µM | EC50 [2, 10]: 9.97 ± 0.36 µM | EC100 ([2]; Homo sapiens, PC-3, 72 h): 22.3 ± 0.91 µM | EC50 [2, 12]: 12.3 ± 0.99 µM | viability at 72 h, 50 μM [3]: 32.3 ± 2.92%

O=c1c(O)c(-c2cccc(I)c2)oc2cc(O)cc(O)c12 [5c, 3,5,7-Trihydroxy-2-(3-iodophenyl)-4H-chromen-4-one]
EC50 [1, 8]: 14.5 ± 1.02 µM | EC50 [1, 9]: 10.1 ± 0.84 µM | EC50 [2, 10]: 10.5 ± 0.72 µM | EC50 [2, 11]: 9 ± 1.06 µM | viability at 72 h, 50 μM [3]: 46.8 ± 2.48%

O=c1c(O)c(-c2ccc(I)cc2)oc2cc(O)cc(O)c12 [5d, 3,5,7-Trihydroxy-2-(4-iodophenyl)-4H-chromen-4-one]
EC50 [1, 8]: 7.51 ± 0.27 µM | EC50 [1, 9]: 2.33 ± 2.05 µM | EC50 [2, 10]: 4.13 ± 0.16 µM | EC50 [2, 11]: 6.21 ± 0.59 µM | viability at 72 h, 50 μM [3]: 34.8 ± 0.99%

Cc1ccc(-c2oc3cc(O)cc(O)c3c(=O)c2O)cc1 [5e, 3,5,7-Trihydroxy-2-(p-tolyl)-4H-chromen-4-one]
EC50 [1, 8]: 14.3 ± 0.53 µM | EC50 [1, 13]: 9.45 ± 1.89 µM | EC50 [2, 10]: 9.89 ± 1.24 µM | EC50 [2, 12]: 10.5 ± 3.29 µM | viability at 72 h, 50 μM [3]: 37.5 ± 2.27%

O=c1c(O)c(-c2ccccc2)oc2cc(O)cc(O)c12 [5f, Galangin, reference compound]
EC50 [1, 8]: 25.9 ± 0.59 µM | EC100 ([1]; Homo sapiens, DU-145, 72 h): 46.4 ± 3.92 µM | EC50 [1, 13]: 20.5 ± 0.46 µM | EC50 [2, 10]: 17.1 ± 1.29 µM | EC100 ([2]; Homo sapiens, PC-3, 72 h): 43.9 ± 4.14 µM | EC50 [2, 12]: 26.8 ± 5.31 µM | viability at 72 h, 50 μM [3]: 48 ± 1.38%

O=c1c(O)c(-c2cccc(-c3ccccc3)c2)oc2cc(O)cc(O)c12 [8c, 2-[(1,1′-Biphenyl)-3-yl]-3,5,7-trihydroxy-4H-chromen-4-one]
EC50 [1, 8]: 6.33 ± 0.58 µM | EC50 [1, 9]: 11.7 ± 1.11 µM | EC50 [2, 10]: 6.35 ± 0.26 µM | EC50 [2, 11]: 4.98 ± 1.54 µM | viability at 72 h, 50 μM [3]: 34.6 ± 2.74%

O=c1c(O)c(-c2ccc(-c3ccccc3)cc2)oc2cc(O)cc(O)c12 [8d, 2-[(1,1′-Biphenyl)-4-yl]-3,5,7-trihydroxy-4H-chromen-4-one]
EC50 [1, 8]: 5.57 ± 0.6 µM | EC50 [1, 9]: 6.86 ± 0.18 µM | EC50 [2, 10]: 5.4 ± 0.63 µM | EC50 [2, 11]: 3.35 ± 0.93 µM | viability at 72 h, 50 μM [3]: 34.4 ± 3.67%

COc1ccc(-c2oc3cc(O)cc(O)c3c(=O)c2O)cc1 [Kaempferide, reference compound]
EC50 [1, 8]: 19.8 µM | EC100 ([1]; Homo sapiens, DU-145, 72 h): 39.2 ± 0.87 µM | EC50 [1, 14]: 19.8 ± 0.5 µM | EC50 [1, 13]: 19.4 ± 2.02 µM | EC50 [2, 10]: 14.9 ± 0.78 µM | EC100 ([2]; Homo sapiens, PC-3, 72 h): 34.2 ± 1.66 µM | EC50 [2, 12]: 19.3 ± 2.1 µM | viability at 72 h, 50 μM [3]: 52.2 ± 1.17% | EC50 [4]: 30.1 µM | maximum achievable cell viability compared to the control [5]: < 50%

O=c1c(O)c(-c2ccc(O)cc2)oc2cc(O)cc(O)c12 [Kaempferol, reference compound]
EC50 [1, 8]: 38.4 ± 1.94 µM | EC100 ([1]; Homo sapiens, DU-145, 72 h): 74.4 ± 0.83 µM | EC50 [1, 13]: 36 ± 2.02 µM | EC50 [2, 10]: 33.3 ± 2.96 µM | EC100 ([2]; Homo sapiens, PC-3, 72 h): 57.6 ± 6.4 µM | EC50 [2, 12]: 24.3 ± 4.63 µM | viability at 72 h, 50 μM [3]: 73.8 ± 1.38%

O=c1c(O)c(-c2ccc(O)c(O)c2)oc2cc(O)cc(O)c12 [Quercetin, reference compound]
EC50 [1, 8]: 39.1 µM | EC100 ([1]; Homo sapiens, DU-145, 72 h): 85.4 ± 6.11 µM | EC50 [1, 14]: 39.1 ± 2.87 µM | EC50 [1, 13]: 46.3 ± 8.55 µM | EC50 [2, 10]: 32.9 µM | EC100 ([2]; Homo sapiens, PC-3, 72 h): 77.1 ± 3.4 µM | EC50 ([2]; read-out: EC50 values in PC-3 cells, trypan blue exclusion, 72 h, mean ± SEM): 32.9 ± 4.1 µM | EC50 [2, 11]: 44.3 ± 4.29 µM | viability at 72 h, 50 μM [3]: 84.5 ± 2.21% | % Viability of HIFF (50 μM) [6]: least inhibitory | EC50 [4]: 55.1 µM

O=c1c(-c2ccc(O)cc2)coc2cc(O)cc(O)c12 [genistein]
MTT reduced more than the control [7]: 60%
